According to ChEMBL document CHEMBL1165950, “Design and synthesis of new potent anticancer pyrazoles with high FLT3 kinase inhibitory selectivity” (Bioorg Med Chem, 2010):

What was measured:
Assay type in all cases: functional
A549 [1] = experiment: Growth inhibition of human A549 cells after 48 hrs by sulforhodamine B assay; conditions: A549, 48 h
In short: (§1)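 NCI five-dose SRB assay in RPMI 1640 with 5% FBS and 2 mM L-glutamine. Cells were preincubated 24 h, then exposed 48 h at 37 °C to five concentrations (10-fold or half-log serial dilutions from DMSO stocks). TCA fixation, SRB staining, and absorbance at 515 nm followed. IC50 was taken where [(Ti−Tz)/(C−Tz)]×100 = 50, with Tz as time-zero cell density.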

MDA-MB-231 = experiment: Cytotoxicity against human MDA-MB-231 cells assessed as cell growth at 0.001 uM after 48 hrs by sulforhodamine B assay; conditions: MDA-MB-231, 48 h, read-out: Activity
HT-29 = experiment: Cytotoxicity against human HT-29 cells assessed as cell growth at 0.01 uM after 48 hrs by sulforhodamine B assay; conditions: HT-29, 48 h, read-out: Activity
OVCAR-5 = experiment: Cytotoxicity against human OVCAR5 cells assessed as cell growth at 1 uM after 48 hrs by sulforhodamine B assay; conditions: OVCAR-5, 48 h, read-out: Activity
TK-10 [2] = experiment: Cytotoxicity against human TK10 cells assessed as cell growth at 1 uM after 48 hrs by sulforhodamine B assay; conditions: TK-10, 48 h, read-out: Activity
M14 = experiment: Cytotoxicity against human M14 cells assessed as cell growth at 0.001 uM after 48 hrs by sulforhodamine B assay; conditions: M14, 48 h, read-out: Activity
OVCAR-3 [3] = experiment: Cytotoxicity against human OVCAR-3 cells assessed as cell growth at 0.001 uM after 48 hrs by sulforhodamine B assay; conditions: OVCAR-3, 48 h, read-out: Activity
OVCAR-3 [4] = experiment: Growth inhibition of human OVCAR-3 cells after 48 hrs by sulforhodamine B assay; conditions: OVCAR-3, 48 h; for CC50: read-out: LC50 (the source's name)
In short: (§2)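 NCI 60-cell screen, five-dose mode. Cells grown in RPMI 1640 with 5% FBS and 2 mM L-glutamine and plated at 5000-40,000 cells/well according to doubling time. After 24 h preincubation, a Tz plate was TCA-fixed. Five concentrations (10-fold or 1/2 log dilutions) were applied for 48 h at 37 °C. SRB staining read at 515 nm. IC50 taken from [(Ti-Tz)/(C-Tz)]×100 = 50.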

SF-295 [5] = experiment: Growth inhibition of human SF295 cells after 48 hrs by sulforhodamine B assay; conditions: SF-295, 48 h; for CC50: read-out: LC50 (the source's name); in short: as §2
UACC-257 = experiment: Cytotoxicity against human UACC257 cells assessed as cell growth at 0.001 uM after 48 hrs by sulforhodamine B assay; conditions: UACC-257, 48 h, read-out: Activity
A498 [6] = experiment: Cytotoxicity against human A498 cells assessed as cell growth at 0.001 uM after 48 hrs by sulforhodamine B assay; conditions: A498, 48 h, read-out: Activity
In short: (§3)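 NCI-60 five-dose screen. Cells were grown in RPMI 1640 with 5% FBS and 2 mM L-glutamine, plated at 5000–40,000 cells/well and preincubated for 24 h. Time-zero plates were TCA-fixed. DMSO-solubilized drug was added at five concentrations (10-fold or ½-log serial dilutions) for 48 h at 37 °C, 5% CO2. Cells were TCA-fixed, stained with 0.4% SRB and read at 515 nm. Percent growth used time-zero, control and test absorbances.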

A549 [7] = experiment: Cytotoxicity against human A549 cells assessed as cell growth at 100 nM after 48 hrs by sulforhodamine B assay; conditions: A549, 48 h, read-out: Activity; in short: as §3
PC-3 = experiment: Cytotoxicity against human PC3 cells assessed as cell growth at 100 nM after 48 hrs by sulforhodamine B assay; conditions: PC-3, 48 h, read-out: Activity
SF-295 [8] = experiment: Cytotoxicity against human SF295 cells assessed as cell growth at 0.001 uM after 48 hrs by sulforhodamine B assay; conditions: SF-295, 48 h, read-out: Activity
NCI/ADR-RES = experiment: Cytotoxicity against human NCI/ADR-RES cells assessed as cell growth at 100 nM after 48 hrs by sulforhodamine B assay; conditions: read-out: Activity
HCT-15 = experiment: Cytotoxicity against human HCT15 cells assessed as cell growth at 10 uM; conditions: read-out: Activity
In short: (§4)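 Single-dose NCI-60 screen at 10 µM. Cells were grown in RPMI 1640 with 5% FBS and 2 mM L-glutamine, then treated for 48 h at 37 °C. Protein was measured by SRB staining with absorbance at 515 nm. Percentage growth was recorded, and inhibition percentage was calculated as 100 minus growth percentage.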

U-251 = experiment: Growth inhibition of human U251 cells after 48 hrs by sulforhodamine B assay; conditions: U-251, 48 h; for CC50: read-out: LC50 (the source's name); in short: as §2
OVCAR-3 [9] = experiment: Cytotoxicity against human OVCAR-3 cells assessed as cell growth at 0.01 uM after 48 hrs by sulforhodamine B assay; conditions: OVCAR-3, 48 h, read-out: Activity
SF-539 [10] = experiment: Cytotoxicity against human SF539 cells assessed as cell growth at 0.001 uM after 48 hrs by sulforhodamine B assay; conditions: SF-539, 48 h, read-out: Activity
SK-OV-3 = experiment: Cytotoxicity against human SKOV3 cells assessed as cell growth at 10 uM; conditions: read-out: Activity
In short: (§5)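 NCI-60 screen: cells grown in RPMI 1640 with 5% FBS and 2 mM L-glutamine, plated at 5000–40,000 cells/well according to doubling time, and preincubated 24 h at 37 °C, 5% CO2. The single 10 µM dose (DMSO stock) was added, then incubated 48 h. Cells were TCA-fixed and stained with 0.4% SRB, read at 515 nm, and growth % calculated against time-zero and control plates.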

NCI-H226 = experiment: Cytotoxicity against human NCI-H226 cells assessed as cell growth at 10 uM; conditions: read-out: Activity; in short: as §5
A498 [11] = experiment: Growth inhibition of human A498 cells after 48 hrs by sulforhodamine B assay; conditions: A498, 48 h; in short: as §1
T47D = experiment: Cytotoxicity against human T47D cells assessed as cell growth at 0.01 uM after 48 hrs by sulforhodamine B assay; conditions: read-out: Activity
HOP-62 = experiment: Cytotoxicity against human HOP62 cells assessed as cell growth at 100 nM after 48 hrs by sulforhodamine B assay; conditions: HOP-62, 48 h, read-out: Activity
TK-10 [12] = experiment: Growth inhibition of human TK10 cells after 48 hrs by sulforhodamine B assay; conditions: TK-10, 48 h; for CC50: read-out: LC50 (the source's name); in short: as §2
NCI-H23 = experiment: Cytotoxicity against human NCI-H23 cells assessed as cell growth at 100 nM after 48 hrs by sulforhodamine B assay; conditions: NCI-H23, 48 h, read-out: Activity
SF-539 [13] = experiment: Cytotoxicity against human SF539 cells assessed as cell growth at 0.01 uM after 48 hrs by sulforhodamine B assay; conditions: SF-539, 48 h, read-out: Activity
HCC 2998 = experiment: Cytotoxicity against human HCC2998 cells assessed as cell growth at 10 uM; conditions: read-out: Activity; in short: as §4

Row | SMILES | GI50 (A549 [1]) [µM] | LC50 (A549 [1]) [µM] | TGI (A549 [1]) [µM] | growth at 0.001 µM (MDA-MB-231) [%] | growth at 0.01 µM (HT-29) [%] | growth at 1 µM (OVCAR-5) [%] | growth at 1 µM (TK-10 [2]) [%] | growth at 0.001 µM (M14) [%] | growth at 0.001 µM (OVCAR-3 [3]) [%] | GI50 (OVCAR-3 [4]) [µM] | GI50 (SF-295 [5]) [µM] | TGI (SF-295 [5]) [µM] | CC50 (SF-295 [5]) [µM] | growth at 0.001 µM (UACC-257) [%] | growth at 0.001 µM (A498 [6]) [%] | growth at 0.1 µM (A549 [7]) [%] | growth at 0.1 µM (PC-3) [%] | growth at 0.001 µM (SF-295 [8]) [%] | growth at 0.1 µM (NCI/ADR-RES) [%] | growth at 10 µM (HCT-15) [%] | other results
1 | COc1cc(C)cc(-c2c(-c3ccnc(-c4ccc(N(C)C)cc4)c3)cnn2CC#N)c1 | 0.155 | > 100 | > 100 | 101 | 26 | 81 | 31 | 95 | 98 | 0.03 | 0.0529 | 0.315 | > 100 | 89 | 94 | 10 | 11 | 83 | 2 | 8.33 | CC50 (OVCAR-3 [4]): > 100 µM; GI50 (U-251): 0.178 µM; TGI (U-251): > 100 µM; CC50 (U-251): > 100 µM; growth at 0.01 µM (OVCAR-3 [9]): 63%; growth at 0.001 µM (SF-539 [10]): 104%; growth at 10 µM (SK-OV-3): -3.63%; growth at 10 µM (NCI-H226): 39.8%; GI50 (A498 [11]): 0.132 µM; LC50 (A498 [11]): > 100 µM; TGI (A498 [11]): > 100 µM; growth at 0.01 µM (T47D): 36%; growth at 0.1 µM (HOP-62): 33%; GI50 (TK-10 [12]): 0.636 µM; TGI (TK-10 [12]): > 100 µM; CC50 (TK-10 [12]): > 100 µM; growth at 0.1 µM (NCI-H23): 28%; growth at 0.01 µM (SF-539 [13]): 79%; growth at 10 µM (HCC 2998): -57.5%
2 | Cc1cc(O)cc(-c2nn(CC#N)cc2-c2ccnc(-c3ccc(N(C)C)cc3)c2)c1 | 4.18 | > 100 | 54.5 | 99 | 96 | 64 | 44 | 96 | 105 | 1.91 | 2.18 | 8.71 | 84.1 | 96 | 101 | 95 | 94 | 93 | 91 | 22.9 | TGI (OVCAR-3 [4]): 4.78 µM; CC50 (OVCAR-3 [4]): 21.2 µM; GI50 (U-251): 3.14 µM; TGI (U-251): 12.9 µM; CC50 (U-251): 61.3 µM; growth at 0.01 µM (OVCAR-3 [9]): 91%; growth at 0.001 µM (SF-539 [10]): 97%; growth at 10 µM (SK-OV-3): 18%; growth at 10 µM (NCI-H226): 35.8%; GI50 (A498 [11]): 3.03 µM; LC50 (A498 [11]): > 100 µM; TGI (A498 [11]): 13.4 µM; growth at 0.01 µM (T47D): 90%; growth at 0.1 µM (HOP-62): 80%; GI50 (TK-10 [12]): 8.4 µM; TGI (TK-10 [12]): 57.8 µM; CC50 (TK-10 [12]): > 100 µM; growth at 0.1 µM (NCI-H23): 98%; growth at 0.01 µM (SF-539 [13]): 92%; growth at 10 µM (HCC 2998): 53.5%
3 | COc1cc(C)cc(-c2nn(CC#N)cc2-c2ccnc(-c3ccc(N(C)C)cc3)c2)c1 | 0.583 | > 100 | 483 | 97 | 105 | 31 | 29 | 96 | 106 | 0.204 | 0.304 | 1.91 | > 100 | 90 | 91 | 36 | 14 | 93 | -22 | 8.19 | TGI (OVCAR-3 [4]): 0.448 µM; GI50 (U-251): 0.415 µM; TGI (U-251): 5.86 µM; CC50 (U-251): > 100 µM; growth at 0.01 µM (OVCAR-3 [9]): 95%; growth at 0.001 µM (SF-539 [10]): 102%; growth at 10 µM (SK-OV-3): 2.56%; growth at 10 µM (NCI-H226): 24.9%; GI50 (A498 [11]): 0.246 µM; LC50 (A498 [11]): > 100 µM; TGI (A498 [11]): 0.818 µM; growth at 0.01 µM (T47D): 104%; growth at 0.1 µM (HOP-62): 16%; GI50 (TK-10 [12]): 0.101 µM; TGI (TK-10 [12]): 78.9 µM; CC50 (TK-10 [12]): > 100 µM; growth at 0.1 µM (NCI-H23): 31%; growth at 0.01 µM (SF-539 [13]): 107%; growth at 10 µM (HCC 2998): -46.5%
